The test system of the test is Lipid bilayer. Description: Binding affinity to phosphatidylglycerol/cardiolipin/phosphatidylethanolamine large unilamellar vesicle assessed as induction of calcein leakage after 15 mins by spectrofluorophotometric method. The method, boiled down:
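Compositions were PG/CL/PE 2:1:7 w/w/w (E. coli membrane mimic; lines 4,5) and PC/PE/PI/ergosterol 5:4:1:2 w/w/w/w (fungal membrane mimic; lines 2,3). Lipids underwent 20 freeze–thaw cycles and were extruded through 100 nm filters; free calcein was removed by gel filtration.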

As for H-RRIRIIIRIRR-NH2, the Activity result was “Dose-dependent effect”.

Source of the values: ChEMBL document CHEMBL4177755, “Combating Drug-Resistant Fungi with Novel Imperfectly Amphipathic Palindromic Peptides” (J Med Chem, 2018).
